Source: ChEMBL document CHEMBL1240522, “Effect of goniothalamin on the development of Ehrlich solid tumor in mice” (Bioorg Med Chem, 2010)
Calls of active or inactive are those of the source. No cut-off for these calls is given here.

How the values were obtained:
U-251 = assay: Cytotoxicity against human U251 cells after 48 hrs by sulforhodamine B assay; assay type: functional; conditions: U-251, 48 h
Summary of the method: (§1)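 Cells grown in RPMI 1640 with 5% FBS at 37 °C, 5% CO2, with penicillin/streptomycin. Treated for 48 h with compound in DMSO/RPMI at […]. Fixed with 50% trichloroacetic acid, protein stained with sulforhodamine B and read at 540 nm. TGI (total growth inhibition) obtained by non-linear regression of the concentration–response curves.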

786-0 = assay: Cytotoxicity against human 786-0 cells after 48 hrs by sulforhodamine B assay; assay type: functional; conditions: 786-0, 48 h; summary of the method: as §1
Mus musculus [1] = assay: Antiinflammatory activity in BALB/C mouse assessed as inhibition of carrageenan-induced paw edema at 5 mg/kg, ip administered 30 mins before carrageenan challenge measured before 24 hrs by plethysmometer; assay type: functional, organism-based; set-up: dose 5 mg/kg
Summary of the method: (§2)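 Balb/C mice, n = 8/group. Right hind paw basal volume measured by plethysmometer. Single ip dose in 0.9% saline vehicle, then carrageenan 2.5% injected intraplantar into the right hind footpad 30 min later. Edema taken as measured minus basal volume at 1.5, 3.0, 4.5, 6.0, 24, 48 and 72 h. Expressed as % inhibition vs vehicle ± standard deviation; ANOVA.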

[2] = Antitumor activity against mouse EAC cells xenografted in BALB/C mouse assessed as inhibition of increase in tumor volume at 3 mg/kg, ip administered every 3 days measured on day 15 relative to control; assay type: functional; conditions: Ehrlich, route intraperitoneal
Summary of the method: (§3)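 Ehrlich cells kept as ascites by weekly ip passage of 5 × 10^5 cells in mice. Balb/C mice (n = 8/group) inoculated with 2.5 × 10^6 cells into the right hind footpad. Dosed ip every third day from day 3, vehicle 0.9% saline. Tumour volume taken as plethysmometer paw volume minus basal, every third day to day 15. Reported as % inhibition vs vehicle ± SD; ANOVA.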

[3] = Antitumor activity against mouse EAC cells xenografted in BALB/C mouse assessed as inhibition of increase in tumor volume at 3 mg/kg, ip administered every 3 days measured on day 7 relative to control; assay type: functional; conditions: Ehrlich, route intraperitoneal; summary of the method: as §3
[4] = Cytotoxicity against human PCO3 cells after 48 hrs by sulforhodamine B assay; assay type: functional; conditions: PCO3, 48 h; summary of the method: as §1
OVCAR-3 = assay: Cytotoxicity against human OVCAR-3 cells after 48 hrs by sulforhodamine B assay; assay type: functional; conditions: OVCAR-3, 48 h; summary of the method: as §1
UACC-62 = assay: Cytotoxicity against human UACC62 cells after 48 hrs by sulforhodamine B assay; assay type: functional; conditions: UACC-62, 48 h; summary of the method: as §1
Mus musculus [5] = assay: Antiinflammatory activity in ip dosed BALB/C mouse assessed as inhibition of carrageenan-induced paw edema administered 30 mins before carrageenan challenge measured after 24 hrs by plethysmometer; assay type: functional, organism-based; summary of the method: as §2
NCI-H460 = assay: Cytotoxicity against human NCI-H460 cells after 48 hrs by sulforhodamine B assay; assay type: functional; conditions: NCI-H460, 48 h; summary of the method: as §1
[6] = Antitumor activity against mouse EAC cells xenografted in BALB/C mouse assessed as reduction of tumor weight at 3 mg/kg, ip administered every 3 days measured on day 15 relative to control; assay type: functional; conditions: Ehrlich, route intraperitoneal
Summary of the method: (§4)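 Ehrlich footpad tumour model in Balb/C mice (n = 8/group, 2.5 × 10^6 cells) with ip dosing every third day from day 3 in 0.9% saline. Mice sacrificed on day 15 and both hind paws weighed. Relative tumour weight = (tumour paw − healthy paw weight)/body weight. Reported as % inhibition vs vehicle ± SD; ANOVA.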

[7] = Cytotoxicity against human NCI-ADR-RES cells after 48 hrs by sulforhodamine B assay; assay type: functional; summary of the method: as §1
MCF7 = assay: Cytotoxicity against human MCF7 cells after 48 hrs by sulforhodamine B assay; assay type: functional; conditions: MCF7, 48 h; summary of the method: as §1
Mus musculus [8] = assay: Acute toxicity in BALB/C mouse assessed as reduction of body weight at up to 3 mg/kg, ip after 15 days; assay type: organism-based; set-up: dose 3 mg/kg, route intraperitoneal; conditions: in vivo, 360 h
Summary of the method: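 Balb/C mice (n = 8/group) carrying Ehrlich footpad tumours, given ip doses every third day from day 3 (four treatments), vehicle 0.9% saline. Animals weighed and watched for toxicity throughout; body-weight loss recorded at the end of the experiment, day 15.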

HT-29 = assay: Cytotoxicity against human HT-29 cells after 48 hrs by sulforhodamine B assay; assay type: functional; conditions: HT-29, 48 h; summary of the method: as §1
[9] = Antitumor activity against mouse EAC cells xenografted in BALB/C mouse assessed as inhibition of tumor growth at 10 mg/kg, ip administered every 3 days measured on day 7 relative to control; assay type: functional; conditions: Ehrlich, route intraperitoneal
Summary of the method: (§5)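 Ehrlich cells were kept as ascites by weekly peritoneal passage in mice. Balb/C mice (n = 8/group) received 2.5 × 10^6 cells in 60 µL into the right hind footpad. Dosing was intraperitoneal every third day from day 3, with saline 0.9% vehicle. Tumor volume was plethysmometer paw volume minus basal volume, read every third day to day 15, and reported as % inhibition versus vehicle ± SD.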

[10] = Antitumor activity against mouse EAC cells xenografted in BALB/C mouse assessed as inhibition of tumor growth at 10 mg/kg, ip administered every 3 days measured on day 15 relative to control; assay type: functional; conditions: Ehrlich, route intraperitoneal; summary of the method: as §5
[11] = Antitumor activity against mouse EAC cells xenografted in BALB/C mouse assessed as reduction of tumor weight at 10 mg/kg, ip administered every 3 days measured on day 15 relative to control; assay type: functional; conditions: Ehrlich, route intraperitoneal
Summary of the method: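 Ehrlich cells (2.5 × 10^6 in 60 µL) were injected into the right hind footpad of Balb/C mice (n = 8/group). Dosing was intraperitoneal every third day from day 3, with saline 0.9% vehicle. On day 15 both hind paws were removed and weighed. Relative tumor weight was (tumor paw − healthy paw weight)/body weight, reported as % inhibition versus vehicle ± SD.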

Mus musculus [12] = assay: Acute toxicity in BALB/C mouse assessed as reduction of body weight at up to 10 mg/kg, ip after 15 days; assay type: organism-based; set-up: dose 10 mg/kg, route intraperitoneal; conditions: in vivo, 360 h
Summary of the method: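 Body weight and toxicity signs were tracked in Balb/C mice (n = 8/group) carrying Ehrlich footpad tumors. Dosing was intraperitoneal every third day from day 3 after inoculation, four treatments in total, with saline 0.9% vehicle. Mice were weighed throughout until sacrifice on day 15.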

Mus musculus [13] = assay: Acute toxicity in BALB/C mouse assessed as reduction of body weight at up to 50 mg/kg, ip after 15 days; assay type: organism-based; set-up: dose 50 mg/kg, route intraperitoneal; conditions: in vivo, 360 h
Summary of the method: (§6)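 Balb/C mice (20–35 g) dosed intraperitoneally at 50, 100 and 300 mg/kg. Observed for 4 h, then daily for 14 days, for body weight loss, locomotion, behaviour (agitation, lethargy), respiration, salivation, tearing eyes, cyanosis and mortality.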

[14] = Antitumor activity against mouse EAC cells xenografted in BALB/C mouse assessed as inhibition of increase in tumor volume at 50 mg/kg, ip administered every 3 days measured on day 13 relative to control; assay type: functional; conditions: Ehrlich, route intraperitoneal; summary of the method: as §3
Mus musculus [15] = assay: Acute toxicity in BALB/C mouse assessed as mortality at up to 300 mg/kg, ip after 4 hrs; assay type: organism-based; set-up: dose 300 mg/kg, route intraperitoneal; conditions: in vivo; summary of the method: as §6
Mus musculus [16] = assay: Acute toxicity in BALB/C mouse assessed as mortality at up to 300 mg/kg, ip after 15 days; assay type: organism-based; set-up: dose 300 mg/kg, route intraperitoneal; conditions: in vivo, 360 h; summary of the method: as §6
[17] = Antitumor activity against mouse EAC cells xenografted in BALB/C mouse assessed as inhibition of increase in tumor volume at 50 mg/kg, ip administered every 3 days measured on day 15 relative to control; assay type: functional; conditions: Ehrlich, route intraperitoneal; summary of the method: as §3
[18] = Antitumor activity against mouse EAC cells xenografted in BALB/C mouse assessed as reduction of tumor weight at 50 mg/kg, ip administered every 3 days measured on day 15 relative to control; assay type: functional; conditions: Ehrlich, route intraperitoneal; summary of the method: as §4

Row | SMILES | TGI (U-251) [µM] | TGI (786-0) [µM] | TGI [4] [µM] | TGI (OVCAR-3) [µM] | TGI (UACC-62) [µM] | TGI (NCI-H460) [µM] | TGI [7] [µM] | TGI (MCF7) [µM] | TGI (HT-29) [µM] | further results
1 | COc1cccc2c1C(=O)c1c(O)c3c(c(O)c1C2=O)C[C@@](O)(C(=O)CO)C[C@@H]3O[C@H]1C[C@H](N)[C@H](O)[C@H](C)O1 [DOXORUBICIN] | 1.42 | 7.86 | 4.03 | 10.2 | 0.32 | 2.37 | 2.83 | 11 | 16.4 | inhibition (Mus musculus [1]): Active; inhibition in vivo at 3 mg/kg [2]: 34.7%; inhibition in vivo at 3 mg/kg [3]: 42.7%; inhibition (Mus musculus [5]): Dose-dependent effect; inhibition in vivo at 3 mg/kg [6]: 28%; Activity (Mus musculus [8]): 2.5 g
2 | O=c1[nH]cc(F)c(=O)[nH]1 [FLUOROURACIL] | – | – | – | – | – | – | – | – | – | inhibition in vivo at 10 mg/kg [9]: 41.7%; inhibition in vivo at 10 mg/kg [10]: 57.6%; inhibition in vivo at 10 mg/kg [11]: 46.1%; Activity (Mus musculus [12]): Non-toxic
3 | O=C1C=CC[C@H](/C=C/c2ccccc2)O1 [GONIOTHALAMIN] | 13.4 | 18.6 | 13.5 | 8.31 | 21.6 | 32.4 | 1.2 | 21.7 | 22 | Activity (Mus musculus [13]): Non-toxic; inhibition in vivo at 50 mg/kg [14]: 21.9%; Activity (Mus musculus [15]): Non-toxic; Activity (Mus musculus [16]): Non-toxic; inhibition in vivo at 50 mg/kg [17]: 37.4%; inhibition in vivo at 50 mg/kg [18]: 25.3%
